ChEMBL document CHEMBL4837210 (Eur J Med Chem, 2021)
The source made the active and inactive calls. No cut-off for these calls is given here.

Tests used:
[1] = tested on: Bacillus subtilis; experiment: Antibacterial activity against penicillin-susceptible Bacillus subtilis ATCC 9372 assessed as bacterial growth inhibition incubated for 24 hrs by CLSI protocol based broth microdilution method; format: functional
[2] = tested on: Bacillus pumilus; experiment: Antibacterial activity against penicillin-susceptible Bacillus pumilus CMCC 63202 assessed as bacterial growth inhibition by broth dilution method; format: functional; conditions: time 24 hrs
In short: (§1)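 Broth microdilution in Mueller Hinton broth. A 0.5 McFarland suspension was diluted tenfold, giving an inoculum of 1.5 × 10⁷ cfu/mL. This was added to 2-fold serial compound dilutions from […]. Plates were incubated aerobically at 37 °C for 24 h. MIC was the lowest concentration with no visible turbidity.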

[3] = tested on: Streptococcus pyogenes; experiment: Antibacterial activity against erythromycin-susceptible Streptococcus pyogenes clinical isolate 1 assessed as bacterial growth inhibition incubated for 24 hrs by CLSI protocol based broth microdilution method; format: functional
[4] = tested on: Enterococcus faecalis; experiment: Antibacterial activity against vancomycin-susceptible Enterococcus faecalis ATCC 29212 assessed as bacterial growth inhibition incubated for 24 hrs by CLSI protocol based broth microdilution method; format: functional
[5] = tested on: Escherichia coli; experiment: Antibacterial activity against penicillin-susceptible Escherichia coli ATCC 25922 assessed as inhibition of bacterial growth measured by broth microdilution method; format: functional; conditions: time 24 hrs; in short: as §1
[6] = tested on: Staphylococcus aureus; experiment: Antibacterial activity against methicillin-resistant Staphylococcus aureus ATCC 43300 assessed as inhibition of bacterial growth by broth microdilution method; format: functional; conditions: time 24 hrs
In short: (§2)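 Broth microdilution MIC. A 0.5 McFarland suspension was diluted 10-fold and added at 1.5 × 10⁷ cfu/mL to 2-fold dilutions (0.125–64) in Mueller Hinton broth. Incubated aerobically 24 h at 37 °C. MIC was the lowest concentration with no visible turbidity.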

[7] = tested on: Staphylococcus aureus; experiment: Antibacterial activity against penicillin-resistant Staphylococcus aureus assessed as inhibition of bacterial growth measured by broth microdilution method; format: functional; conditions: time 24 hrs; in short: as §2
[8] = tested on: Staphylococcus aureus; experiment: Antibacterial activity against Staphylococcus aureus assessed as inhibition of bacterial growth measured by broth microdilution method; format: functional; conditions: time 24 hrs; in short: as §1
[9] = tested on: Staphylococcus epidermidis; experiment: Antibacterial activity against penicillin-resistant Staphylococcus epidermidis assessed as inhibition of bacterial growth measured by broth microdilution method; format: functional; conditions: time 24 hrs
[10] = tested on: Streptococcus pyogenes; experiment: Antibacterial activity against erythromycin-resistant Streptococcus pyogenes 2 assessed as bacterial growth inhibition incubated for 24 hrs by CLSI protocol based broth microdilution method; format: functional
[11] = tested on: Staphylococcus aureus; experiment: Bactericidal activity against erythromycin-susceptible Staphylococcus aureus ATCC 25923 measured after 24 hrs by CLSI protocol based method; format: functional
In short: (§3)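 MBC after broth microdilution. After 24 h, aliquots from clear wells were plated on tryptic soy agar and incubated aerobically 24 h at 37 °C. MBC was the lowest concentration giving no colonies.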

[12] = tested on: Staphylococcus aureus; experiment: Bactericidal activity against methicillin-resistant Staphylococcus aureus ATCC 43300 measured after 24 hrs by CLSI protocol based method; format: functional; in short: as §3
[13] = tested on: Staphylococcus aureus; experiment: Bactericidal activity against penicillin-resistant Staphylococcus aureus measured after 24 hrs by CLSI protocol based method; format: functional; in short: as §3
[14] = tested on: Bacillus subtilis; experiment: Bactericidal activity against penicillin-susceptible Bacillus subtilis ATCC 9372 measured after 24 hrs by CLSI protocol based method; format: functional
In short: (§4)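 MBC followed on from the 24 h broth microdilution MIC plates. Aliquots from clear wells were spread on tryptic soy agar and incubated aerobically at 37 °C for 24 h. MBC was the minimum concentration giving no colonies.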

[15] = tested on: Bacillus pumilus; experiment: Bactericidal activity against penicillin-susceptible Bacillus pumilus CMCC 63202 measured after 24 hrs by CLSI protocol based method; format: functional; in short: as §4
[16] = tested on: Staphylococcus aureus; experiment: Ratio of MBC to MIC against erythromycin-susceptible Staphylococcus aureus ATCC 25923; format: functional
In short: (§5)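 MBC/MIC ratio from the broth microdilution MIC (24 h, 37 °C, MH broth) and the MBC (clear wells subcultured on tryptic soy agar, 24 h). A ratio ≤4 is read as bactericidal per CLSI.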

[17] = tested on: Staphylococcus aureus; experiment: Ratio of MBC to MIC against penicillin-resistant Staphylococcus aureus; format: functional; in short: as §5
[18] = tested on: Bacillus pumilus; experiment: Ratio of MBC to MIC against penicillin-susceptible Bacillus pumilus CMCC 63202; format: functional; in short: as §5
[19] = tested on: Staphylococcus epidermidis; experiment: Ratio of MBC to MIC against penicillin-resistant Staphylococcus epidermidis; format: functional; in short: as §5
[20] = tested on: Staphylococcus aureus; experiment: Bactericidal activity against […] Staphylococcus aureus ATCC 25923 assessed as reduction in colony forming unit at 0.5 times MIC by time kill assay; format: functional, organism-based
In short: (§6)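 Samples at 0, 3, 6, 9, 12 and 24 h were serially diluted in MH broth and plated on tryptic soy agar. CFU/mL from colony counts after 24 h at 37 °C.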

[21] = tested on: Staphylococcus aureus; experiment: Bactericidal activity against […] Staphylococcus aureus ATCC 25923 assessed as log reduction in colony forming unit at 4 times MIC after 3 hrs by time kill assay; format: functional; in short: as §6
[22] = tested on: Staphylococcus aureus; experiment: Bactericidal activity against […] Staphylococcus aureus ATCC 25923 assessed as log reduction in colony forming unit at 2 times MIC after 24 hrs by time kill assay; format: functional; in short: as §6
[23] = tested on: Pseudomonas aeruginosa; experiment: Inhibition of biofilm formation in Pseudomonas aeruginosa ATCC 27853 at 64 ug/ml incubated for 18 hrs by crystal violet staining based method; format: functional, organism-based; conditions: dose 64.0 µg/ml
In short: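 P. aeruginosa ATCC27853 was grown overnight in MH medium, washed and diluted to OD₆₂₀ 0.05, grown to mid-log (OD₆₂₀ 0.3–0.5), then rediluted to 0.05. Cultures were grown statically with compound at 37 °C for 18 h. Wells were washed with PBS, fixed in methanol for 15 min and stained with 0.1% crystal violet for 30 min. Stain was solubilized in 1% SDS and read at A540, in triplicate.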

[24] = tested on: Staphylococcus aureus; experiment: Antibacterial activity against Staphylococcus aureus ATCC 25923 assessed as reduction in bacterial growth measured after 18 passages by resistance development assay relative to control; format: functional; conditions: time 24 hrs
In short: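 Serial-passage resistance test with S. aureus ATCC25923. Cells from wells at 0.5× MIC made the next inoculum (~10⁷ CFU/mL), and the MIC was redetermined after 24 h at 37 °C.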

[25] = tested on: Bacillus pumilus; experiment: Induction of morphological changes in Bacillus pumilus CMCC 63202 assessed as alteration in length measured at 0.5 times MIC after 18 hrs by Phase contrast light microscope analysis (reference value: 1.2 to 3 micrometer); format: functional
[26] = tested on: Staphylococcus aureus; experiment: In vivo antibacterial activity against […] Staphylococcus aureus ATCC 25923 infected in Kunming mouse assessed as reduction in bacterial load at 25 mg/kg, ip administered 1 hr post bacterial infection and measured after 1 hr post compound treatment; format: functional, organism-based
In short: (§7)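 Kunming mice (~25 g, 6 per group) infected intravenously with 6 × 10⁷ CFU S. aureus ATCC25923 in 0.2 mL saline. About 1 h later, 1, 5 or 25 mg/kg was given intraperitoneally in 0.5 mL vehicle, with linezolid as reference. Orbital blood (100 µL) was taken before and 1 h after treatment, spread on MH agar and counted after 24 h.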

[27] = tested on: Staphylococcus aureus; experiment: In vivo antibacterial activity against […] Staphylococcus aureus ATCC 25923 infected in Kunming mouse assessed as reduction in viable bacterial cells at 5 mg/kg, administered 1 hr post bacterial infection and measured after 1 hr post compound treatment; format: functional, organism-based; in short: as §7
[28] = tested on: Enterococcus faecium; experiment: Antibacterial activity against vancomycin-resistant Enterococcus faecium ATCC 51559 assessed as bacterial growth inhibition incubated for 24 hrs by CLSI protocol based broth microdilution method; conditions: ATCC 51559, 24 h
[29] = tested on: Enterococcus faecium; experiment: Antibacterial activity against vancomycin-susceptible Enterococcus faecium ATCC19434 assessed as bacterial growth inhibition incubated for 24 hrs by CLSI protocol based broth microdilution method; conditions: ATCC19434, 24 h

`C[n+]1c2ccccc2c(/C=C/c2ccc(C(C)(C)C)cc2)c2ccccc21.[I-]` was tested, and the MIC [1] was 0.25 µg/mL, the MIC [2] was 0.5 µg/mL and the MIC [3] was under 0.125 µg/mL. For the same compound, the MIC [4] was 2 µg/mL, the MIC [5] was over 64 µg/mL and the MIC [6] was 1 µg/mL. The MIC [7] was 2 µg/mL, the MIC [8] was 0.5 µg/mL and the MIC [9] was 1 µg/mL. It also gave an MIC [10] of 0.25 µg/mL, an MBC [11] of 2 µg/mL and an MBC [12] of 4 µg/mL. The MBC [13] was 4 µg/mL, the MBC [14] was 0.5 µg/mL and the MBC [15] was 2 µg/mL. It also gave a Ratio [16] of 4, a Ratio [17] of 2 and a Ratio [18] of 4. The Ratio [19] was 1, the MIC [20] was “inactive” and the Activity [21] was 2.2 CFU. The Activity [22] was 2.43 CFU, the inhibition [23] was “inactive” and the fold change (FC) [24] was 2. For the same compound, the Activity [25] was 20 um, the Activity [26] was “Active” and the Activity [27] was “Active”. The MIC [28] was 2 µg/mL and the MIC [29] was 4 µg/mL.
